# Laboratory results from publication PMC2635340 (Neuropharmacology, 2008).
# Where a name gives a salt, the structure may show the parent alone.
# Key:
# 5-HT2AR = 5-HT2AR (Homo sapiens, UniProt P28223); experiment: ERK1/2 activation; type: cell-based
# human 5-HT1A receptors = biological target: T1, human 5-HT1A receptors (Homo sapiens, UniProt P08908); experiment: Saturation isotherm radioligand binding, 5-HT1A receptor; conditions: membranes, geometric mean ± SD, n = 3
# T1 sequence (P08908 1-422): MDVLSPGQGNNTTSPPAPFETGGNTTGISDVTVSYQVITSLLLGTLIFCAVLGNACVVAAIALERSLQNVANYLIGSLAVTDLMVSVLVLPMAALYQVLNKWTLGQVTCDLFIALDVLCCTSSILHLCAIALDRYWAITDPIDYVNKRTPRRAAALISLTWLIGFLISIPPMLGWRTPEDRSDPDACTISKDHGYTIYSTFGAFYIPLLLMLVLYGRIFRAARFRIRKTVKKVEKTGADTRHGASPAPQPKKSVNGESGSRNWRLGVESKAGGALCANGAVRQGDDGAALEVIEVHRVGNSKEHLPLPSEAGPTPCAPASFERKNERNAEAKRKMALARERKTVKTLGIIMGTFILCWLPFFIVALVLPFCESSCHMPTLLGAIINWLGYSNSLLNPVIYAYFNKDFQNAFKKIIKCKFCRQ
# Procedure, shortened: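 HEK293 membranes (5-HT1AR alone or with 5-HT2AR) were prepared by EDTA detachment, hypotonic lysis (5 mM Tris/MgCl2, pH 7.4) and 35,000g spins. They were incubated with [3H]MPPF in 50 mM Tris, pH 7.4, at 25 °C for 1.5 h, with excess NAN-190 defining nonspecific binding. Bound ligand was collected on PEI-treated GF/C filters and counted. Triplicate points; Kd and Bmax came from saturation isotherms, three experiments.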
# human 5-HT2A receptors = human 5-HT2A receptors (Homo sapiens, UniProt P28223); experiment: Saturation isotherm radioligand binding, 5-HT2A receptor; conditions: membranes, geometric mean ± SD, n = 3
# human 5-HT2A receptors, sequence (P28223 whole entry): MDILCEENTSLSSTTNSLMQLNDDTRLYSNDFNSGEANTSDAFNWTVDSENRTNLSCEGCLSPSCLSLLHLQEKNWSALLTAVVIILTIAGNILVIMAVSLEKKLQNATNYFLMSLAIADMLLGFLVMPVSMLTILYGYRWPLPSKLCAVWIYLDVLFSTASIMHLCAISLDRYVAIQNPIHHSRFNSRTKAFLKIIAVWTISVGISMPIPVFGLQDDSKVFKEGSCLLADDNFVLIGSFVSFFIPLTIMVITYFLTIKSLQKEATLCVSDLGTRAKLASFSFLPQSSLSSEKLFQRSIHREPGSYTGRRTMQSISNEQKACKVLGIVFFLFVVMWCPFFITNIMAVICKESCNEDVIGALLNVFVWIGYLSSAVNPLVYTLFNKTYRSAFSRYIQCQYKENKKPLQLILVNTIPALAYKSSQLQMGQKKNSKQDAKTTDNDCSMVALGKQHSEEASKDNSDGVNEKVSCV
# Procedure, shortened: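 HEK293 membranes (5-HT2AR alone or with 5-HT1AR) were prepared by EDTA detachment, hypotonic lysis and 35,000g centrifugation. Saturation binding used [3H]MSP (0.3–10 nM) in 50 mM Tris, pH 7.4, for 1.5 h at 25 °C, with excess mianserin defining nonspecific binding. Samples were filtered on PEI-treated GF/C filters and counted by scintillation, with protein measured by BCA. Triplicate points; Kd and Bmax were fitted from isotherms, geometric mean of three experiments.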
# [1] = biological target: 5-HT1A and 5-HT2A receptors (Homo sapiens, UniProt P28223); type: cell-based; conditions: 50 nM, 2 hours exposure before TCB-2 alone or TCB-2 and Xaliproden HCl
# 5-HT1A and 5-HT2A receptors, sequence (P28223 whole entry): as above
# 5-HT1AR = biological target: T2, 5-HT1AR (Homo sapiens, UniProt P08908); experiment: ERK1/2 activation; type: cell-based
# T2 sequence (P08908 1-422): T1 sequence (P08908 1-422)
# Procedure, shortened: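 HEK293 cells stably expressing human 5-HT1AR (clonal, selected with G418 or hygromycin) were kept in 100 μg/ml selection antibiotic and then serum-starved in serum-free DMEM for at least 24 h. Agonist (10−10–10−4 M) was applied for 5 min; selected concentrations ran 5 min–1 h. Lysates (equal protein) were resolved by 10% SDS-PAGE. Parallel blots were probed for phospho-ERK1/2 and total ERK1/2, read by ECL densitometry with background subtracted. Serum was the positive control.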
# [2] = HEK293 cell line 5-HT1A+2AR co-expressing
# 5-HT2AR, sequence (P28223 whole entry): as above
smiles,measurement,setting,value
CC(N)Cc1c[nH]c2ccc(O)cc12 (stereo not drawn) [α-methyl-5-HT],Time-course pattern of ERK activation,"5-HT2AR; 10μM, HEK293-h5-HT2A",sustained ERK activation
"COc1ccccc1N1CCN(CCN(C(=O)c2ccc(F)cc2)c2ccccn2)CC1 [[3H] MPPF, 4-(2′-Methoxy)-phenyl-1-[2′-(N-2″-pyridinyl)-p-fluorobenzamido]ethyl-piperazine]",Bmax,human 5-HT1A receptors; [2],8.37 ± 4.14 pmol/mg
same,Kd,human 5-HT1A receptors; [2],0.167 ± 0.013 nM
same,Bmax,human 5-HT1A receptors; HEK293 cell line 5-HT1AR only,3.07 ± 1.67 pmol/mg
same,Kd,human 5-HT1A receptors; HEK293 cell line 5-HT1AR only,0.267 ± 0.036 nM
"CN1CN(c2ccccc2)C2(CCN(CCCC(=O)c3ccc(F)cc3)CC2)C1=O [[3H] MSP, [^3H]methylspiperone]",Bmax,human 5-HT2A receptors; [2],7.00 ± 1.05 pmol/mg
same,Kd,human 5-HT2A receptors; [2],0.725 ± 0.199 nM
same,Bmax,human 5-HT2A receptors; HEK293 cell line 5-HT2AR only,4.17 ± 2.28 pmol/mg
same,Kd,human 5-HT2A receptors; HEK293 cell line 5-HT2AR only,0.246 ± 0.042 nM
O=C(c1ccc(F)cc1)C1CCN(CCn2c(=O)[nH]c3ccccc3c2=O)CC1 [Ketanserin],Fraction of initial ERK activation observed,"5-HT2AR; 50 nM Ketanserin present, 5-HT2AR clone",about half
same,Effect on agonist-induced ERK response,[1],switched it from sustained to transient
"FC(F)(F)c1cccc(C2=CCN(CCc3ccc4ccccc4c3)CC2)c1 [Xaliproden HCl, Xaliproden hydrochloride]",Time-course pattern of ERK1/2 activation,"5-HT1AR; 5-HT1AR agonist, HEK293 cells",transient activation
same,Minimal concentration required to obtain observed ERK activation,"5-HT1AR; 5-HT1AR cells, dose-response, 5 min",100 nM
